# Results taken from paper PMC11605304 (RSC Medicinal Chemistry, 2024).
# Experiments:
# [1] = test system: PSN-1 cells; test: MTT cytotoxicity, 72 h, PSN-1 pancreatic cancer cells; format: cell-based, human; settings: read-out: IC50 (μM) ± S.D., PSN-1, MTT test
# Summary of the method: (§1)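 Cells were kept in log phase at 37 °C, 5% CO₂, in RPMI-1640 with 10% fetal calf serum, penicillin/streptomycin and 2 mM L-glutamine. […] MTT read-out after 72 h exposure, absorbance 570 nm versus untreated wells. IC50 from 4-parameter logistic model; means of at least three independent experiments.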
# [2] = test system: U-1285 cells; test: MTT cytotoxicity, 72 h, U-1285 small cell lung cancer cells; format: cell-based, human; settings: read-out: IC50 (μM) ± S.D., U-1285, MTT test
# Summary of the method: as §1
# [3] = molecular target: LoVo spheroids; test: 3D spheroid culture, acid phosphatase; format: cell-based, human; settings: read-out: IC50 (μM) ± S.D., LoVo spheroids; 3D spheroids, 72 h, APH assay
# Summary of the method: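 LoVo spheroids formed from 2.5 × 10³ cells per well in round-bottom non-treated wells, in phenol red free F-12 HAMs medium with 10% fetal calf serum plus 20% methyl cellulose stock solution. Test compound added from DMSO stock (final DMSO 0.5%) at increasing concentrations for 72 h. Viability by modified acid phosphatase assay at 405 nm. IC50 from 4-parameter logistic fit; means of at least three independent experiments.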
# [4] = test system: LoVo cells; test: Hoechst 33258 staining, morphological analysis of cell death mode; format: cell-based, human; settings: 48 h with IC50
# Summary of the method: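 LoVo cells were seeded at 5 × 10⁴ per well on tissue-culture slides, grown 24 h and washed twice with PBS. They were then treated with test compound, stained 5 min with 10 μg mL⁻¹ Hoechst 33258 in PBS, and examined for nuclear morphology by confocal microscopy at 40× and 10×.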
# [5] = test system: B-CPAP cells; test: MTT cytotoxicity, 72 h, B-CPAP thyroid cancer cells; format: cell-based, human; settings: read-out: IC50 (μM) ± S.D., B-CPAP, MTT test
# Summary of the method: as §1
# [6] = test system: MCF-7 cells; test: MTT cytotoxicity, 72 h, MCF-7 breast cancer cells; format: cell-based, human; settings: read-out: IC50 (μM) ± S.D., MCF-7, MTT test
# Summary of the method: as §1
# [7] = test system: LoVo cells; test: MTT cytotoxicity, 72 h, LoVo colon cancer cells; format: cell-based, human; settings: read-out: IC50 (μM) ± S.D., LoVo, MTT test, 2D monolayer
# Summary of the method: as §1
# [8] = test system: human cancer cell line panel; test: MTT cytotoxicity across the in-house human cancer cell line panel; format: cell-based; settings: MTT test, 72 h
# Summary of the method: as §1
# [9] = test system: LoVo OXP cells; test: MTT cytotoxicity, 72 h, oxaliplatin-resistant LoVo OXP colon cancer cells; format: cell-based, human
# Summary of the method: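 Oxaliplatin-resistant LoVo OXP subline obtained by growing LoVo cells in increasing oxaliplatin concentrations, with 17 months of resistant-clone selection. Paired with parental LoVo cells in RPMI-1640 with 10% fetal calf serum and 2 mM L-glutamine. 72 h MTT exposure with test compound in DMSO (final 0.5%), absorbance 570 nm. IC50 fitted by 4-parameter logistic model from at least three independent experiments.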
# [10] = molecular target: protein disulfide isomerase (PDI) (Homo sapiens, UniProt P07237); test: Cell-free PDI inhibition; format: biochemical
# Sequence of protein disulfide isomerase (PDI) (P07237 18-508): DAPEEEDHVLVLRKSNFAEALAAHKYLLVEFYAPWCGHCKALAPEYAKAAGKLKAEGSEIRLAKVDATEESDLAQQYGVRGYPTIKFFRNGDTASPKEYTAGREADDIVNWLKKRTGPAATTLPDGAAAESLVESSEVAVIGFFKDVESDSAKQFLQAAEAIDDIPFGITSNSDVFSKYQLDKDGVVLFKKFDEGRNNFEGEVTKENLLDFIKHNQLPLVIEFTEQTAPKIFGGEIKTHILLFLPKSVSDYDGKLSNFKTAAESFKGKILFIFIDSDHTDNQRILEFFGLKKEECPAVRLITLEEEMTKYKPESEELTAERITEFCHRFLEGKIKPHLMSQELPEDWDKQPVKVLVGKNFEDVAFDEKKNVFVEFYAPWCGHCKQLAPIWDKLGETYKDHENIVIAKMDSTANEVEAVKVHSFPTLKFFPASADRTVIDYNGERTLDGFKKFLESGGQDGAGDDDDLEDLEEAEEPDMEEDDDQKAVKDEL
# [11] = test system: HEK-293 cells; test: MTT cytotoxicity, 72 h, non-tumor HEK-293 embryonic kidney cells; format: cell-based, human
Structure (SMILES),IC50 [1] [µM],IC50 [2] [µM],IC50 [3] [µM],morphological changes (cell death mode) [4],IC50 [5] [µM],IC50 [6] [µM],IC50 [7] [µM],cytotoxic effect against all tested cancer cell lines [8],R.F. = IC50 (resistant subline)/IC50 (wild-type cells) [9],reduction of PDI catalytic activity ([10]; highest tested dose (50 μM)),"IC50 ([10]; read-out: IC50 for PDI inhibition, cell-free, Proteostat kit) [µM]",S.I. = average IC50 normal cells/average IC50 for the malignant cells ([11]; HEK-293 vs malignant cells),"IC50 ([11]; read-out: IC50 (μM) ± S.D., HEK-293, MTT test, 72 h, non-tumor cells) [µM]",fold more effective than complex 2 (average IC50) [8] [fold],IC50 ([8]; read-out: average IC50 across the human cancer cell lines) [µM]
"N.N.[Cl][Pt][Cl] [Cisplatin, cisplatin, reference compound]",12.1 ± 2.8,2.1 ± 0.8,60.6 ± 6.3,classical morphological features of apoptosis induction,18.5 ± 4.1,13.9 ± 1.3,7.6 ± 1.5,,,,,,,,
"Cc1cc(C)n(C(C(=O)OC(C)C)n2nc(C)cc2C)n1 [L^2OiPr, [HC(3,5-Me2pz)2COO^iPr]]",> 50,> 50,,,> 50,> 50,> 50,completely ineffective,,,,,,,
"CC(C)OC(=O)C(n1cccn1)n1cccn1 [L^OiPr, [HC(pz)2COO^iPr]]",> 50,> 50,,,> 50,> 50,> 50,completely ineffective,,,,,,,
"O=C1[O][Pt]2([NH][C@@H]3CCCC[C@H]3[NH]2)[O]C1=O [Oxaliplatin, oxaliplatin, reference compound]",,,,,,,1.1 ± 0.6,,13,,,,,,
"C1N2CN3CN1CP(C2)C3.Cc1cc(C)n(C(C(=O)OC(C)C)n2nc(C)cc2C)n1.F[P-](F)(F)(F)(F)F.[Cu+] [compound 4, [Cu(L^2OiPr)(PTA)]PF6]",18.2 ± 0.8,11.9 ± 1.9,144 ± 7.8,no classical hallmarks of apoptosis,14.3 ± 0.9,14 ± 1.7,7.8 ± 1.5,,1.9,about 80%,13.7,> 4.0,> 50,2,12.3
